The values below come from ChEMBL document CHEMBL4715858, “10-N-heterocylic aryl-isoxazole-amides (AIMs) have robust anti-tumor activity against breast and brain cancer cell lines and useful fluorescence properties” (Bioorg Med Chem, 2020).

Active and inactive are the calls of the source. The calls are words filed in the database; no cut-off is given here.

The test system of one series is C6. Put plainly: Anticancer activity against rat C6 cells assessed as cell growth inhibition measured after 3 to 5 days by MTT assay. Format: functional, cell-based. (Tetrazolium assays rely on reduction of a dye to a coloured formazan, in cell work by metabolically active cells.)
Another series has as its system MDA-MB-468. Put plainly: Anticancer activity against human MDA-MB-468 cells assessed as cell growth inhibition measured after 3 to 5 days by MTT assay. In kind it is functional, cell-based.
The test system of series [1] is SNB-19. The experiment in a line: Anticancer activity against human SNB-19 cells assessed as cell growth inhibition measured after 3 to 5 days by MTT assay. In kind it is functional, cell-based. In a few lines:
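MTT colorimetric growth-inhibition assay in SNB-19 glioblastoma cells. IC50 obtained by fitting a logistic model to the dose-response data, as the concentration giving 50% growth inhibition relative to the DMSO control.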

Series [2] can be described thus: Drug uptake in human SNB-19 cells assessed as punctate localization at 500 nM incubated for 10 mins followed by compound washout twice by HCS NuclearMask staining based confocal laser scanning microscopy. The following applies: snb-19, 10 min, 0.5 µM. Format: ADME, cell-based. The essentials:
(§1)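 Cells plated at 20,000 cells/well and left to adhere overnight. Treatment medium was made from 5 mM DMSO stocks diluted in growth medium and applied for 10 min at growth conditions. Cells were then washed twice with PBS and fixed in 4% PFA for 10 min on ice. Imaged immediately by confocal microscopy, 60x oil objective, excitation 405 nm, emission 422 nm, with HCS NuclearMask counterstain.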

The test system of series [3] is Quadruplex DNA. The experiment in a line: Stabilization of c-myc Pu22 G4 quadruplex oligonucleotide (unknown origin) assessed as melting temperature at 2 equivalents of compound by thermal melting curve based analysis (reference value: 58.4 degC). Format: nucleic-acid assay. In a few lines: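 Annealed at 90 °C for 10 min, then cooled gradually to 4 °C overnight. CD melting monitored at 265 nm from 20–90 °C at 1 °C/min in 0.5 °C steps. Tm from a six-parameter logistic fit.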

Series [4] deals with SNB-19. The experiment in a line: Induction of apoptosis in human SNB-19 cells assessed as membrane blebbing at 500 nM incubated for 10 mins followed by compound washout twice by HCS NuclearMask staining based confocal laser scanning microscopy. Format: functional, cell-based. In a few lines:
as §1

A short description of series [5]: Drug uptake in cytoplasm of human SNB-19 cells at 500 nM incubated for 10 mins followed by compound washout twice by HCS NuclearMask staining based confocal laser scanning microscopy. Format: ADME, subcellular. To be noted: snb-19, 10 min, 0.5 µM. In a few lines: as §1
A short description of series [6]: Drug uptake in nucleus of human SNB-19 cells at 500 nM incubated for 10 mins followed by compound washout twice by HCS NuclearMask staining based confocal laser scanning microscopy. Format: ADME, subcellular. To be noted: snb-19, 10 min, 0.5 µM. The essentials:
as §1

Series [7] deals with Quadruplex DNA. The experiment in a line: Stabilization of c-myc Pu22 G4 quadruplex oligonucleotide (unknown origin) assessed as anisotropic shift at 2 equivalents of compound by NMR spectroscopy. In kind it is nucleic-acid assay. The essentials:
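1H NMR titration of the c-myc Pu22 oligomer, following the G-tetrad imino hydrogen-bonding region (10.95–11.6 ppm) for anisotropic shifts.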

For series [8], the system named is SNB-19. Put plainly: Induction of apoptosis in human SNB-19 cells assessed as organized cell death at 500 nM incubated for 10 mins followed by compound washout twice by HCS NuclearMask staining based confocal laser scanning microscopy. Format: functional. In a few lines: as §1
The test system of series [9] is Quadruplex DNA. Put plainly: Stabilization of c-myc Pu22 G4 quadruplex oligonucleotide (unknown origin) at 2 equivalents of compound by circular dichroism spectral analysis. In kind it is nucleic-acid assay. In a few lines: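 Pu22 at 5 µM strand in 1 mM potassium phosphate pH 6, alone or with 2 equivalents compound, annealed at 90 °C for 10 min and then cooled to 4 °C overnight. CD spectra recorded 200–400 nm at 5 °C, 1 nm bandwidth, 0.2 nm step, 0.5 s per point.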
For orientation: CD spectra are sensitive to the conformation of chiral molecules.

In the case of `Cc1onc(-c2c3ccccc3c(-c3cccnc3)c3ccccc23)c1C(=O)Nc1cc(C(=O)N(CCCN(C)C)CCCN(C)C)n(C)c1`, the IC50 in the series on C6 was above 25 µM; with MDA-MB-468 it was 1.29 µM; in the series with SNB-19 [1], 7.76 µM.
The matching figures for `Cc1onc(-c2c3ccccc3c(-c3ccccn3)c3ccccc23)c1C(=O)Nc1cc(C(=O)N(CCCN(C)C)CCCN(C)C)n(C)c1`: above 25 µM, 6.34 µM and above 25 µM.
As to `Cc1onc(-c2c3ccccc3c(-c3cccc4cccnc34)c3ccccc23)c1C(=O)Nc1cc(C(=O)N(CCCN(C)C)CCCN(C)C)n(C)c1`, the IC50 with C6 was determined as 6.71 µM; with MDA-MB-468 it was 1.17 µM; in the series with SNB-19 [1], 2.03 µM. Moreover, the figures for the Drug uptake result in series [2], in [5] and in [6] were “Active”, “Active” and “Not Active”, respectively. For the same molecule, the Tm with Quadruplex DNA [3] turned out to be 61.7 °C. The result in the series with SNB-19 [4], in the series on Quadruplex DNA [7], in the series with SNB-19 [8] and with Quadruplex DNA [9] was Active.
Take `Cc1onc(-c2c3ccccc3c(-c3ccccc3)c3ccccc23)c1C(=O)Nc1cc(C(=O)N(CCCN(C)C)CCCN(C)C)n(C)c1`: the result in the series on Quadruplex DNA [7] was Active.
As to `CCOC(=O)c1c(-c2c3ccccc3c(-c3ccccc3)c3ccccc23)noc1C`, the outcome with Quadruplex DNA [7] was Active.
Consider `Cc1onc(-c2c3ccccc3c(-c3ccncc3)c3ccccc23)c1C(=O)Nc1cc(C(=O)N(CCCN(C)C)CCCN(C)C)n(C)c1`, for which the IC50 with C6 was 16.9 µM; in the series with MDA-MB-468 it was 3.1 µM; in the series on SNB-19 [1] it was 7.08 µM.

As usually defined, the IC50 is the concentration needed to halve the response being measured.
